Source: ChEMBL document CHEMBL3112482, “Nonclassical antifolates, part 5. Benzodiazepine analogs as a new class of DHFR inhibitors: synthesis, antitumor testing and molecular modeling study” (Eur J Med Chem, 2014)

Key:
[1] = tested on: MCF7; assay: Growth inhibition of human MCF7 cells at 10 uM after 48 hrs; assay type: functional; details: MCF7, 48 h, read-out: GI
Summary of the method: (§1)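 Single-dose primary screen in the NCI 60 human tumour cell line panel, run at the NCI facility. The panel covers nine subpanels: leukaemia, non-small cell lung, colon, CNS, melanoma, ovarian, renal, prostate and breast. Read-out was percent growth of treated cells, shown as a mean graph and reported as percent growth inhibition.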

[2] = tested on: NCI-H322M; assay: Growth inhibition of human NCI-H322M cells at 10 uM after 48 hrs; assay type: functional; details: read-out: GI; summary of the method: as §1
[3] = Growth inhibition of human UO31 cells at 10 uM after 48 hrs; assay type: functional; details: UO-31, 48 h, read-out: GI
Summary of the method: (§2)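 NCI 60-cell-line disease-oriented human tumor panel, single-dose primary screen at 10 µM. Data given as mean-graph percent growth of treated cells, reported as percent growth inhibition (GI %).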

[4] = tested on: CAKI-1; assay: Growth inhibition of human CAKI-1 cells at 10 uM after 48 hrs; assay type: functional; details: CAKI-1, 48 h, read-out: GI; summary of the method: as §1
[5] = tested on: SR; assay: Growth inhibition of human SR cells at 10 uM after 48 hrs; assay type: functional; details: read-out: GI; summary of the method: as §2
[6] = Growth inhibition of human SF539 cells at 10 uM after 48 hrs; assay type: functional; details: SF-539, 48 h, read-out: GI; summary of the method: as §2
[7] = Growth inhibition of human NCI-ADR-RES cells at 10 uM after 48 hrs; assay type: functional; details: read-out: GI; summary of the method: as §1
[8] = Growth inhibition of human Hs 578T cells at 10 uM after 48 hrs; assay type: functional; details: read-out: GI; summary of the method: as §1
[9] = tested on: DU-145; assay: Growth inhibition of human DU145 cells at 10 uM after 48 hrs; assay type: functional; details: DU-145, 48 h, read-out: GI; summary of the method: as §1
[10] = tested on: MDA-MB-435; assay: Growth inhibition of human MDA-MB-435 cells at 10 uM after 48 hrs; assay type: functional; details: MDA-MB-435, 48 h, read-out: GI; summary of the method: as §1
[11] = Cytotoxicity against human prostate cancer cells at 10 uM after 48 hrs; assay type: functional; details: Cancer cell lines
[12] = Cytotoxicity against human colon cancer cells at 10 uM after 48 hrs; assay type: functional; details: Cancer cell lines; summary of the method: as §1
[13] = Growth inhibition of human OVCAR4 cells at 10 uM after 48 hrs; assay type: functional; details: OVCAR-4, 48 h, read-out: GI; summary of the method: as §1
[14] = tested on: PC-3; assay: Growth inhibition of human PC3 cells at 10 uM after 48 hrs; assay type: functional; details: PC-3, 48 h, read-out: GI; summary of the method: as §1
[15] = tested on: COLO 205; assay: Growth inhibition of human COLO205 cells at 10 uM after 48 hrs; assay type: functional; details: COLO 205, 48 h, read-out: GI; summary of the method: as §1
[16] = tested on: K562; assay: Growth inhibition of human K562 cells at 10 uM after 48 hrs; assay type: functional; details: K562, 48 h, read-out: GI; summary of the method: as §1
[17] = tested on: SF-268; assay: Growth inhibition of human SF268 cells at 10 uM after 48 hrs; assay type: functional; details: SF-268, 48 h, read-out: GI; summary of the method: as §2
[18] = tested on: NCI-H522; assay: Growth inhibition of human NCI-H522 cells at 10 uM after 48 hrs; assay type: functional; details: NCI-H522, 48 h, read-out: GI; summary of the method: as §1
[19] = target: T1, Dihydrofolate reductase (Bos taurus, UniProt P00376); assay: Inhibition of bovine liver DHFR measured for every 1 min of 10 mins
T1 sequence (P00376 whole entry): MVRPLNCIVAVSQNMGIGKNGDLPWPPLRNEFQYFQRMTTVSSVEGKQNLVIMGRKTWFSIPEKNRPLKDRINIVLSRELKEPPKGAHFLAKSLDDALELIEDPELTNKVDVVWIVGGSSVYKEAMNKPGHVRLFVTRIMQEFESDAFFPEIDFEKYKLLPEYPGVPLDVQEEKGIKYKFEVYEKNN

[20] = Growth inhibition of human UACC257 cells at 10 uM after 48 hrs; assay type: functional; details: UACC-257, 48 h, read-out: GI; summary of the method: as §2
[21] = tested on: MDA-MB-231; assay: Growth inhibition of human MDA-MB-231 cells at 10 uM after 48 hrs; assay type: functional; details: MDA-MB-231, 48 h, read-out: GI; summary of the method: as §1
[22] = tested on: SK-OV-3; assay: Growth inhibition of human SKOV3 cells at 10 uM after 48 hrs; assay type: functional; details: SK-OV-3, 48 h, read-out: GI; summary of the method: as §2
[23] = Cytotoxicity against human breast cancer cells at 10 uM after 48 hrs; assay type: functional; details: Cancer cell lines; summary of the method: as §1
[24] = Cytotoxicity against human renal cancer cells at 10 uM after 48 hrs; assay type: functional; details: Cancer cell lines
[25] = tested on: TK-10; assay: Growth inhibition of human TK10 cells at 10 uM after 48 hrs; assay type: functional; details: TK-10, 48 h, read-out: GI; summary of the method: as §2
[26] = tested on: SK-MEL-2; assay: Growth inhibition of human SK-MEL-2 cells at 10 uM after 48 hrs; assay type: functional; details: SK-MEL-2, 48 h, read-out: GI; summary of the method: as §2
[27] = tested on: NCI-H23; assay: Growth inhibition of human NCI-H23 cells at 10 uM after 48 hrs; assay type: functional; details: NCI-H23, 48 h, read-out: GI; summary of the method: as §1
[28] = Growth inhibition of human RXF393 cells at 10 uM after 48 hrs; assay type: functional; details: RXF 393, 48 h, read-out: GI; summary of the method: as §1
[29] = tested on: SNB-19; assay: Growth inhibition of human SNB19 cells at 10 uM after 48 hrs; assay type: functional; details: SNB-19, 48 h, read-out: GI; summary of the method: as §2
[30] = Growth inhibition of human OVCAR5 cells at 10 uM after 48 hrs; assay type: functional; details: OVCAR-5, 48 h, read-out: GI; summary of the method: as §1
[31] = Growth inhibition of human EKVX cells at 10 uM after 48 hrs; assay type: functional; details: read-out: GI; summary of the method: as §1
[32] = tested on: OVCAR-8; assay: Growth inhibition of human OVCAR8 cells at 10 uM after 48 hrs; assay type: functional; details: OVCAR-8, 48 h, read-out: GI; summary of the method: as §1
[33] = tested on: T47D; assay: Growth inhibition of human T47D cells at 10 uM after 48 hrs; assay type: functional; details: read-out: GI; summary of the method: as §2
[34] = Cytotoxicity against human CNS cancer cells at 10 uM after 48 hrs; assay type: functional; details: Cancer cell lines
[35] = tested on: A498; assay: Growth inhibition of human A498 cells at 10 uM after 48 hrs; assay type: functional; details: A498, 48 h, read-out: GI; summary of the method: as §1
[36] = tested on: SNB-75; assay: Growth inhibition of human SNB75 cells at 10 uM after 48 hrs; assay type: functional; details: SNB-75, 48 h, read-out: GI; summary of the method: as §2
[37] = tested on: SK-MEL-28; assay: Growth inhibition of human SK-MEL-28 cells at 10 uM after 48 hrs; assay type: functional; details: SK-MEL-28, 48 h, read-out: GI; summary of the method: as §2
[38] = read-out: LC50 (the source's name)

SMILES: COc1cc(/C=C2\CCCc3c2nc(C)nc3-c2cc(OC)c(OC)c(OC)c2)cc(OC)c1OC
- inhibition of growth at 10 µM [1]: 77%
- inhibition of growth at 10 µM [2]: 58.9%
- inhibition of growth at 10 µM [3]: 48.9%
- inhibition of growth at 10 µM [4]: 88.6%
- inhibition of growth at 10 µM [5]: < 30%
- inhibition of growth at 10 µM [6]: 86.5%
- inhibition of growth at 10 µM [7]: 85.6%
- inhibition of growth at 10 µM [8]: 51.4%
- inhibition of growth at 10 µM [9]: 95.1%
- inhibition of growth at 10 µM [10]: 94.8%
- GI50 [11]: 1.8 µM
- LC50 [11]: > 100 µM
- TGI [11]: > 100 µM
- GI50 [12]: 0.9 µM
- TGI [12]: 67.3 µM
- CC50 [12, 38]: 76.2 µM
- inhibition of growth at 10 µM [13]: 57.8%
- inhibition of growth at 10 µM [14]: 57.4%
- inhibition of growth at 10 µM [15]: 80.9%
- inhibition of growth at 10 µM [16]: 88.9%
- inhibition of growth at 10 µM [17]: 78.8%
- inhibition of growth at 10 µM [18]: 48.2%
- IC50 [19]: 0.5 µM
- inhibition of growth at 10 µM [20]: 56.2%
- inhibition of growth at 10 µM [21]: 86.9%
- inhibition of growth at 10 µM [22]: 56.1%
- GI50 [23]: 2.6 µM
- LC50 (concentration killing 50% of cells) [23]: > 100 µM
- TGI [23]: 80.8 µM
- CC50 [24]: > 100 µM
- GI50 [24]: 2.2 µM
- TGI [24]: 42 µM
- inhibition of growth at 10 µM [25]: 55.5%
- inhibition of growth at 10 µM [26]: 73.4%
- inhibition of growth at 10 µM [27]: 66.1%
- inhibition of growth at 10 µM [28]: 77.4%
- inhibition of growth at 10 µM [29]: 38.8%
- inhibition of growth at 10 µM [30]: 89.2%
- inhibition of growth at 10 µM [31]: < 30%
- inhibition of growth at 10 µM [32]: 94.1%
- inhibition of growth at 10 µM [33]: < 30%
- GI50 [34]: 34.5 µM
- TGI [34]: > 100 µM
- CC50 [34, 38]: > 100 µM
- inhibition of growth at 10 µM [35]: 83.7%
- inhibition of growth at 10 µM [36]: 78.1%
- inhibition of growth at 10 µM [37]: 68.1%
